Reference: ChEMBL document CHEMBL4219108, “Synthesis, photophysical properties, and photodynamic activity of positional isomers of TFPP-glucose conjugates” (Bioorg Med Chem, 2018)
Calls of active or inactive are those of the source. The calls are words filed in the database; no cut-off is given here.

Tests used:
[1] = Drug uptake in rat RGK1 cells at 2.5 uM measured after 8 to 24 hrs by fluorescence assay; format: ADME, cell-based
How it was run: (§1)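 RGK cells (MNNG-induced mutant of rat RGM gastric mucosal line; DMEM/F12 1:1, 10% FCS, antibiotic-antimycotic) plated 2.5×10^6/well for 24 h. Pre-incubated 2 h with or without cytochalasin B (50 µM final), then given 2.5 µM compound in medium with 1% DMSO for 8 or 24 h. PBS-washed twice, lysed in DMSO. Fluorescence read at ex 430/em 650 nm and quantified against per-compound DMSO calibration. Mean ± SD of three replicates.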

U-251 = test: Phototoxicity against human U251 cells assessed as reduction in cell survival at 0.2 to 1 uM pretreated for 24 hrs followed by 16 J/cm2 irradiation with halogen lamp measured after 24 hrs by CCK8 assay; format: functional, cell-based
How it was run: (§2)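 HeLa, U251 (DMEM, 10% FCS) or RGK cells plated 5×10^3/well and grown 24 h. Conjugate added at 0.1–1 µM (final 1% DMSO) for 24 h. Cells PBS-washed twice, given fresh medium and irradiated with a 100 W halogen lamp (water jacket, λ >500 nm) to 16 J cm⁻². WST-8 absorbance read at 450 nm 24 h later; survival normalized to untreated wells. EC50 for 50% cell death. Mean ± SD of six replicates.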

HeLa = test: Phototoxicity against human HeLa cells assessed as reduction in cell survival up to 1 uM pretreated for 24 hrs followed by 16 J/cm2 irradiation with halogen lamp measured after 24 hrs by CCK8 assay; format: functional, cell-based; how it was run: as §2
[2] = Drug uptake in rat RGK1 cells at 2.5 uM measured after 8 to 24 hrs in presence of GLUT1 inhibitor cytochalasin B by fluorescence assay; format: ADME, cell-based; how it was run: as §1
Rattus norvegicus = organism: Rattus norvegicus; test: Phototoxicity against rat RGK1 cells assessed as reduction in cell survival at 0.2 to 1 uM pretreated for 24 hrs followed by 16 J/cm2 irradiation with halogen lamp measured after 24 hrs by CCK8 assay; format: functional, cell-based; how it was run: as §2
[3] = n-Octanol/water partition co-efficient, log P of the compound by RP-TLC method; format: physicochemical
How it was run: (§3)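 Log P (n-octanol/water partition) determined by reverse-phase thin-layer chromatography.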

[4] = Dark toxicity in human HeLa cells assessed as reduction in cell survival at 1 uM measured after 24 hrs by CCK8 assay; format: cell-based
How it was run: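 HeLa cells seeded 5×10^3/well, grown 24 h (37°C, 5% CO2), then given conjugate at 1.0 μM (final 1% DMSO) for 24 h. Washed twice with PBS, fresh medium added, kept without light (0 J cm⁻²). WST-8 (CCK-8) read at 450 nm 24 h later. Survival normalized to untreated wells; mean ± SD of six replicates.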

[5] = Lipophilicity, log P of the compound; format: physicochemical; settings: octanol/water; how it was run: as §3

Drug uptake [1]	Drug uptake [2]	logP [3]	logP [5]	SMILES	Activity (U-251)	Activity (HeLa)	Activity (Rattus norvegicus)	Activity [4]
Active	Not Active	6.87	–	OC[C@H]1OC(O)[C@H](Sc2c(F)c(F)c(-c3c4nc(c(-c5c(F)c(F)c(F)c(F)c5F)c5ccc([nH]5)c(-c5c(F)c(F)c(F)c(F)c5F)c5nc(c(-c6c(F)c(F)c(F)c(F)c6F)c6ccc3[nH]6)C=C5)C=C4)c(F)c2F)[C@@H](O)[C@@H]1O (stereo partly specified)	inactive	inactive	inactive	Non-Toxic
–	–	–	6.5	OCCOc1c(F)c(F)c(-c2c3nc(c(-c4c(F)c(F)c(OCCO)c(F)c4F)c4ccc([nH]4)c(-c4c(F)c(F)c(F)c(F)c4F)c4nc(c(-c5c(F)c(F)c(F)c(F)c5F)c5ccc2[nH]5)C=C4)C=C3)c(F)c1F	–	–	–	–
–	–	–	5.4	OCCOc1c(F)c(F)c(-c2c3nc(c(-c4c(F)c(F)c(OCCO)c(F)c4F)c4ccc([nH]4)c(-c4c(F)c(F)c(OCCO)c(F)c4F)c4nc(c(-c5c(F)c(F)c(F)c(F)c5F)c5ccc2[nH]5)C=C4)C=C3)c(F)c1F	–	–	–	–
–	–	–	6.5	OCCOc1c(F)c(F)c(-c2c3nc(c(-c4c(F)c(F)c(F)c(F)c4F)c4ccc([nH]4)c(-c4c(F)c(F)c(OCCO)c(F)c4F)c4nc(c(-c5c(F)c(F)c(F)c(F)c5F)c5ccc2[nH]5)C=C4)C=C3)c(F)c1F	–	–	–	–
Active	Not Active	6.3	–	OC[C@H]1OC(O)[C@H](O)[C@@H](O)[C@@H]1Sc1c(F)c(F)c(-c2c3nc(c(-c4c(F)c(F)c(F)c(F)c4F)c4ccc([nH]4)c(-c4c(F)c(F)c(F)c(F)c4F)c4nc(c(-c5c(F)c(F)c(F)c(F)c5F)c5ccc2[nH]5)C=C4)C=C3)c(F)c1F (stereo partly specified)	Active	Active	Active	Non-Toxic
Active	–	6.05	–	OC[C@H]1OC(Sc2c(F)c(F)c(-c3c4nc(c(-c5c(F)c(F)c(F)c(F)c5F)c5ccc([nH]5)c(-c5c(F)c(F)c(F)c(F)c5F)c5nc(c(-c6c(F)c(F)c(F)c(F)c6F)c6ccc3[nH]6)C=C5)C=C4)c(F)c2F)[C@H](O)[C@@H](O)[C@@H]1O (stereo partly specified)	Active	Active	Active	Non-Toxic
Active	–	6.5	–	OC1O[C@H](CSc2c(F)c(F)c(-c3c4nc(c(-c5c(F)c(F)c(F)c(F)c5F)c5ccc([nH]5)c(-c5c(F)c(F)c(F)c(F)c5F)c5nc(c(-c6c(F)c(F)c(F)c(F)c6F)c6ccc3[nH]6)C=C5)C=C4)c(F)c2F)[C@@H](O)[C@H](O)[C@H]1O (stereo partly specified)	Active	Active	Active	Non-Toxic
Active	Not Active	6.21	–	OC[C@H]1OC(O)[C@H](O)[C@@H](Sc2c(F)c(F)c(-c3c4nc(c(-c5c(F)c(F)c(F)c(F)c5F)c5ccc([nH]5)c(-c5c(F)c(F)c(F)c(F)c5F)c5nc(c(-c6c(F)c(F)c(F)c(F)c6F)c6ccc3[nH]6)C=C5)C=C4)c(F)c2F)[C@@H]1O (stereo partly specified)	Active	Active	Active	Non-Toxic
